Several values for one entry are separate records, joined by “and”; a condition that tells them apart may be missing. Equal entries are not always repeated.
Assays:
Format in all cases: functional
[1] = system: Oryctolagus cuniculus; assay: Febrile responses of compound was measured in rabbit after iv injection at the dose of 1 mg/kg
Summary of the method: (§1)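 Rabbits (strain HYL A, 3–3.5 kg), three per specimen, per French/European pharmacopoeia. Compound dissolved in pyrogen-free isotonic saline and given iv, first at 1 mg/kg. Rectal temperature recorded continuously and automatically. A specimen was judged nonpyrogenic if no rabbit rose above 0.5 °C; such specimens then went on to 3, 5 and 10 mg/kg. ΔT reported per rabbit, with the mean.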

[2] = system: Oryctolagus cuniculus; assay: Febrile responses of compound was measured in rabbit after iv injection at the dose of 3 mg/kg; summary of the method: as §1
[3] = system: Oryctolagus cuniculus; assay: Febrile responses of compound was measured in rabbit after iv injection at the dose of 5 mg/kg; summary of the method: as §1
[4] = system: Mus musculus; assay: Adjuvant activity was measured after sc administration in phosphate buffer saline (PBS) to mice with BSA and expressed as primary response
Summary of the method: (§2)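 Female Swiss mice, 5–6 weeks old. BSA antigen given sc in PBS: 0.5 mg to prime, then 0.1 mg one month later as boost. Glycopeptide (0.1 mg) given with the priming injection. Sera pooled on day 21 for the primary titer; on day 37 sera titrated individually for the secondary titer. Titer is log of highest serum dilution agglutinating BSA-coated sheep RBC (passive hemagglutination). Student's t test vs controls.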

[5] = system: Mus musculus; assay: Adjuvant activity was measured after sc administration in phosphate buffer saline (PBS) to mice with BSA and expressed as secondary response; summary of the method: as §2
[6] = system: Klebsiella pneumoniae; assay: Protective activity against Klebsiella pneumoniae was measured as difference between the percentage of survivors in treated group and its respective control group; parameters: concentration or dose not given beside the values
Summary of the method: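 Mice, 24 per group. Compound given iv at 100 μg on day 0; on day +1, intramuscular challenge with 10^4 K. pneumoniae. Mortality followed from day 1 to day 15. Protection is the percentage of survivors in the treated group minus that in its control group at day +15.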

[7] = system: Klebsiella pneumoniae; assay: Protective activity against Klebsiella pneumoniae was measured as number of survivors to the number of total animals used; 10/24
[8] = system: Oryctolagus cuniculus; assay: Febrile responses of compound was measured in rabbit after iv injection at the dose of 10 mg/kg; summary of the method: as §1
[9] = system: Klebsiella pneumoniae; assay: Protective activity against Klebsiella pneumoniae was measured as number of survivors to the number of total animals used; 0/24
[10] = system: Klebsiella pneumoniae; assay: Protective activity against Klebsiella pneumoniae was measured as number of survivors to the number of total animals used; 16/24
[11] = system: Klebsiella pneumoniae; assay: Protective activity against Klebsiella pneumoniae was measured as number of survivors to the number of total animals used; 7/24
[12] = system: Klebsiella pneumoniae; assay: Protective activity against Klebsiella pneumoniae was measured as number of survivors to the number of total animals used; 3/24
[13] = system: Klebsiella pneumoniae; assay: Protective activity against Klebsiella pneumoniae was measured as number of survivors to the number of total animals used; 4/24
[14] = system: Klebsiella pneumoniae; assay: Protective activity against Klebsiella pneumoniae was measured as number of survivors to the number of total animals used; 8/24
[15] = system: Klebsiella pneumoniae; assay: Protective activity against Klebsiella pneumoniae was measured as number of survivors to the number of total animals used;15/24

Row | Compound | Primary response [4] | Secondary response [5] | Delta T [1] [°C] | Delta T [2] [°C] | Protection [6] [%] | Delta T [8] | other results
1 | COC(=O)CC[C@H](NC(=O)[C@H](C)NC(=O)[C@@H](C)OC1C(O)C(CO)OC(O)C1NC(C)=O)C(=O)OC (stereo partly specified) | – | – | – | – | – | – | Delta T ([1]; 1 mg/kg): 0.33 °C and 0.13 °C; Delta T ([2]; 3 mg/kg): 0.4 °C and 0.17 °C; Delta T ([3]; 5 mg/kg): 1.1 °C and 0.9 °C
2 | CC(=O)NC1C(O)OC(CO)C(O)C1O[C@H](C)C(=O)N[C@@H](C)C(=O)N[C@@H](CCC(N)=O)C(=O)O (stereo partly specified) | 2.97 | 7.35 | 0.03 | 0.9 | – | – | –
3 | CCCCCOC(=O)[C@H](CCC(N)=O)NC(=O)[C@H](C)NC(=O)[C@@H](C)OC1C(O)C(CO)OC(O)C1NC(C)=O (stereo partly specified) | 1.64 | 7.8 | 0.1 | 0.03 | 37 | 0.13 °C | Survivors [7]: 10 N/total
4 | CC(=O)NC1C(O)OC(CO)C(O)C1O[C@H](C)C(=O)N[C@@H](C)C(=O)N[C@@H](CCC(=O)O)C(=O)O (stereo partly specified) | – | – | – | 0.8 | – | – | Delta T ([1]; 1 mg/kg): 0.37 °C and 0.5 °C
5 | CCOC(=O)[C@H](CCC(N)=O)NC(=O)[C@H](C)NC(=O)[C@@H](C)OC1C(O)C(CO)OC(O)C1NC(C)=O (stereo partly specified) | 4.64 | 9.53 | 0.23 | 0.03 | 0 | – | Survivors [9]: 0 N/total; Delta T ([8]; 10 mg/kg): 0.47 °C and 0.32 °C
6 | CC(=O)NC1C(O)OC(CO)C(O)C1O[C@H](C)C(=O)N[C@@H](C)C(=O)N[C@@H](CCC(N)=O)C(N)=O (stereo partly specified) | – | – | 0.1 | 0.2 | – | – | Delta T [3]: 0.67 °C
7 | CCCCOC(=O)[C@H](CCC(N)=O)NC(=O)[C@H](C)NC(=O)[C@@H](C)OC1C(O)C(CO)OC(O)C1NC(C)=O (stereo partly specified) | 4.21 | 8.43 | 0.03 | 0.26 | 63 | 0.3 °C | Survivors [10]: 16 N/total
8 | CCCOC(=O)[C@H](CCC(N)=O)NC(=O)[C@H](C)NC(=O)[C@@H](C)OC1C(O)C(CO)OC(O)C1NC(C)=O (stereo partly specified) | 4.64 | 9.52 | 0.2 | 0.43 | 25 | 0.07 degrees C | Survivors [11]: 7 N/total
9 | COC(=O)[C@H](CCC(N)=O)NC(=O)[C@H](C)NC(=O)[C@@H](C)OC1C(O)C(CO)OC(O)C1NC(C)=O (stereo partly specified) | 3.85 | 8.72 | 0.1 | 0.23 | 8 | 0.1 °C | Survivors [12]: 3 N/total
10 | CCCCCCCCCCOC(=O)[C@H](CCC(N)=O)NC(=O)[C@H](C)NC(=O)[C@@H](C)OC1C(O)C(CO)OC(O)C1NC(C)=O (stereo partly specified) | 3.64 | 9.1 | 0.2 | 0.17 | 12 | 0.23 °C | Survivors [13]: 4 N/total
11 | CCCCCCOC(=O)[C@H](CCC(N)=O)NC(=O)[C@H](C)NC(=O)[C@@H](C)OC1C(O)C(CO)OC(O)C1NC(C)=O (stereo partly specified) | 2.75 | 7.71 | 0.13 | 0.2 | 29 | 0.13 °C | Survivors [14]: 8 N/total
12 | CC(=O)N[C@H]1C(O)O[C@H](CO)[C@@H](O)[C@@H]1O[C@H](C)C(=O)N[C@@H](C)C(=O)N[C@H](CCC(=O)O)C(N)=O (stereo partly specified) [MURAMYL DIPEPTIDE] | 3.64 | 8.34 | 0.76 | – | 58 | – | Survivors [15]: 15 N/total
